Data set [1] is described as follows: Octanol-water partition coefficient, log P of the compound by HPLC analysis.
Data set [2] has as its system MCF7. Nature of the data set: Estrogenic activity in human MCF7 cells assessed as cell proliferation after 7 days by WST-8 assay. It is filed as functional, cell-based. In a few lines: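 Cells were seeded at 1.2 × 10³ per well in the same medium. Proliferation was read by WST-8 (2 h, absorbance at 450 nm). Viable cell number was plotted against log concentration and EC₅₀ taken from a sigmoidal fit.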
For orientation: Tetrazolium assays rely on reduction of a dye to a coloured formazan, in cell work by metabolically active cells.

For data set [3], the system named is MCF7. Put plainly: Estrogenic activity in human MCF7 cells assessed as cell proliferation at 10^-12 M to 10^-6 M after 7 days by WST-8 assay relative to estradiol. It is filed as functional.
Data set [4] deals with T1, Estrogen receptor (Homo sapiens) (UniProt P03372).
T1 sequence (whole entry): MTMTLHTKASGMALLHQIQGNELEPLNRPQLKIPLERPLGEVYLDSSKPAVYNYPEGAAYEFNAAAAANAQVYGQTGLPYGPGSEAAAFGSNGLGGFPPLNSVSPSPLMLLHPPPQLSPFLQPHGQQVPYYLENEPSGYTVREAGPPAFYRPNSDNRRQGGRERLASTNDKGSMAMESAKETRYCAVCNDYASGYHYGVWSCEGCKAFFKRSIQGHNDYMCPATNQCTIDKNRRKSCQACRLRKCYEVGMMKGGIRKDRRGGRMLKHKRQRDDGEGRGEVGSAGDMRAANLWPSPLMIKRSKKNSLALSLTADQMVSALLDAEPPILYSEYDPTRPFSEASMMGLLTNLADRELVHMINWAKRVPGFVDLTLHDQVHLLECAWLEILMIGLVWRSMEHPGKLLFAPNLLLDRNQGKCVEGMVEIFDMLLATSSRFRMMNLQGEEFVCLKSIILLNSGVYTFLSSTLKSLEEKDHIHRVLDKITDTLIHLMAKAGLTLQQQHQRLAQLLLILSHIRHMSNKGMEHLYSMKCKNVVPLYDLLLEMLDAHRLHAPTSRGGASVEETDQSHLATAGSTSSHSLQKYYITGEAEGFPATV
Put plainly: Displacement of [3H]estradiol from human recombinant ER at 10^-8 to 10^-7 M after 14 to 18 hrs by scintillation counting analysis. The following applies: in the assay text read “10^-8 to 10^-4 M” for “10^-8 to 10^-7 M”. Summed up: (§1)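 Recombinant human ER was diluted in binding buffer (50 mM Tris pH 7.5, 10% glycerol, 0.1 mM BHA, 10 mM mercaptoethanol, 0.5% yeast extract) to 2–4 nM. It was incubated refrigerated for 14–18 h with 10⁻⁸ M [³H]estradiol final and 10⁻⁴–10⁻⁸ M competitor in DMSO. Bound ligand was captured on hydroxylapatite for 15 min at 0 °C, washed three times with Tris pH 7.3, and counted by scintillation. Run in duplicate.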
For orientation: Loss of bound radioactivity is the signal in a displacement assay; it reports binding, not function.

Data set [5] addresses T1, Estrogen receptor (Homo sapiens). Put plainly: (§2) Agonist activity at ER in human T47D-Kbluc cells at 10^-14 to 10^-7 M after 24 hrs by luciferase reporter gene assay. It is filed as cell-based. In a few lines: (§3)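 After 24 h at 37 °C, compounds were added at 10⁻¹⁴ to 10⁻⁷ M final in 0.1% DMSO final. After a further 24 h, Steady-Glo was added and luminescence read after 5 min.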
In general terms: Reporter assays use an easily measured gene product as a stand-in for the process of interest.

The target in data set [6] is Estrogen receptor (Homo sapiens) (UniProt P03372). Put plainly: (§4) Displacement of [3H]estradiol from human recombinant ER after 14 to 18 hrs by scintillation counting analysis. In a few lines: as §1
Data set [7] shares this target. The description is as §2. It counts as cell-based. In a few lines: as §3
The source holds these as a separate data set.

The nature of data set [8]: Dissociation constant, pKa of the compound.
In data set [9] the target is T1, Estrogen receptor (Homo sapiens). Described as §4. In a few lines: as §1
This is another data set of the same source.

The results in this text go back to ChEMBL document CHEMBL2311335, “Increased hydrophobicity and estrogenic activity of simple phenols with silicon and germanium-containing substituents” (J Med Chem, 2013).

Active and inactive are the calls of the source. No cut-off for these calls is given here.

One may read the logP as the decadic logarithm of the partition coefficient of the neutral form, usually between octanol and water. Higher therefore signals higher lipophilicity. As a reminder, the EC50 is the concentration at which the effect is half-maximal. A word on the pKa: it is the negative logarithm of the acid dissociation constant.

Turning to `CC[Si](C)(C)c1ccc(O)cc1`, the logP in data set [1] stood at 4.64. The EC50 in the data set with MCF7 [2] (Homo sapiens, MCF7, 168 h) worked out at 41 nM.
As for “4-Triphenylgermylphenol [listing 1 of 2 here]”, in the data set with MCF7 [3], the Emax stood at 47%.
Regarding `CCC(C)(C)c1ccc(O)cc1`, in [1], the logP was determined as 4.04. The EC50 with MCF7 [2] (Homo sapiens, MCF7, 168 h) is 190 nM.
Consider `Oc1ccc(C(c2ccccc2)(c2ccccc2)c2ccccc2)cc1`, for which the Emax with MCF7 [3] (MCF7, 168 h) is 16%. The compound also returned a logP in [1] of 6.25.
`C[Si](C)(c1ccccc1)c1ccc(O)cc1`: the logP in data set [1] came out at 4.91. The EC50 in the data set with MCF7 [2] (Homo sapiens, MCF7, 168 h) was 16 nM.
`CCC(CC)(CC)c1ccc(O)cc1`: the logP in data set [1] is 5.03. For the same compound, the inhibition result in [4] was “Active”. In data set [5], the outcome was Active. Also, the EC50 in the data set with MCF7 [2] (Homo sapiens, MCF7, 168 h) amounted to 23 nM.
In data set [1], “4-Triphenylgermylphenol [listing 2 of 2 here]” showed a logP of 6.97.
`CC(C)(c1ccccc1)c1ccc(O)cc1` displayed a logP in data set [1] of 4.31. The EC50 in the data set on MCF7 [2] (Homo sapiens, MCF7, 168 h) amounted to 38 nM.
As for “4-Triethylgermylphenol [listing 1 of 2 here]”, in data set [6], the inhibition result is “Dose-dependent effect”. In data set [7], the result was Active.
In data set [8], 4-Trimethylgermylphenol showed a pKa of 10.2. The compound further had a logP in data set [1] of 4.11. Moreover, in the data set on MCF7 [2] (mcf7), the EC50 was 100 nM.
With `CC(C)(C)c1ccc(O)cc1`, the EC50 in the data set on MCF7 [2] (Homo sapiens, MCF7, 168 h) came to 870 nM.
In the case of `Oc1ccc([Si](c2ccccc2)(c2ccccc2)c2ccccc2)cc1`, the Emax in the data set with MCF7 [3] (MCF7, 168 h) was 29%. Also, the logP in data set [1] stood at 6.83.
Compound “4-Triethylgermylphenol [listing 2 of 2 here]” showed a logP in [1] of 5.71. In the data set on MCF7 [2] (mcf7), the EC50 is 2.1 nM.
For `CC[Si](CC)(CC)c1ccc(O)cc1`, the inhibition entry in data set [9] was “Dose-dependent effect”. In data set [1], this compound yielded a logP of 5.69. The outcome in [5] was Active. In the data set with MCF7 [2] (Homo sapiens, MCF7, 168 h), the EC50 amounted to 3.4 nM.
In turn, `C[Si](C)(C)c1ccc(O)cc1` showed a pKa in [8] of 10.1. Besides, in data set [1], the logP came to 4.12. Also, the EC50 in the data set on MCF7 [2] (Homo sapiens, MCF7, 168 h) was found to be 63 nM.
